Data as given in article PMC4277207 (ChemMedChem, 2014).
Entries after “also recorded” stand apart in the source; their conditions may differ. Where two headings read alike, the source gives them in different places.

Legend:
[1] = tested on: D1-like receptor (D1 and D5); assay: [3H]SCH 23390 binding assay, rat striatal membranes; settings: ratio of Ki values, rat brain preparation
[2] = tested on: D2-like receptor (D2, D3, and D4); assay: [3H]spiperone binding assay, rat striatal; settings: ratio of Ki values, rat brain preparation
In short: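 The D2-like assay used [3H]spiperone at 0.2 nM on caudate-putamen membranes at 1.5 mg o.w.w./mL, in agonist-optimised Tris-HCl/KCl/MgCl2/CaCl2 buffer at pH 7.4. Nonspecific binding was set with 1 μM (+)-butaclamol, and KD was 0.4 nM. For two-site curves, the high-affinity Ki is reported. […] Values are means of 3–6 determinations.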

[3] = target: human D3 receptor (Homo sapiens, UniProt P35462); type: cell-based; settings: hD3-transfected CHOp cells, mitogenesis; for IC50: read-out: Agonist activity: IC50, mean ± SEM of 3–6 determinations
Chain of human D3 receptor (P35462 whole entry): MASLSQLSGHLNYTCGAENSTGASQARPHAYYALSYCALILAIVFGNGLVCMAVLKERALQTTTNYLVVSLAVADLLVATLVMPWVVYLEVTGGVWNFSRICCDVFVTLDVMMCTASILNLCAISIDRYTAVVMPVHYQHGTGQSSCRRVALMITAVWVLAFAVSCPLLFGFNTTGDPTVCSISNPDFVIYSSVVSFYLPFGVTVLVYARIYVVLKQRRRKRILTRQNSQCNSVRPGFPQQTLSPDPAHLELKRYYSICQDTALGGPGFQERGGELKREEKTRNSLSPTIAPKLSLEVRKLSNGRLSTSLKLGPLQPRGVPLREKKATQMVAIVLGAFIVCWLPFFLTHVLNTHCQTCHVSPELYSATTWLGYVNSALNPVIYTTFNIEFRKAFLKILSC

[4] = type: in vitro ADME

CCCN(CC[C@]1(O)C[C@@H](NS(=O)(=O)c2ccc(F)cc2)C1)[C@H]1CCc2nc(N)sc2C1 (relative stereo) [Compound 33, N-(cis-3-(2-(((S)-2-Amino-4,5,6,7-tetrahydrobenzo[d]thiazol-6-yl)(propyl)amino)-ethyl)-3-hydroxycyclobutyl)-4-fluorobenzenesulfonamide]
Selectivity D1-like/D3 [1]: 53,684
Selectivity D2-like/D3 [2]: 414
% of Stimulation compared to Quinpirole as the standard agonist [3]: 100%
functional activity at the human D3 receptor (agonist character) [3]: full D3 agonists
IC50 [3]: 17 ± 4.4 nM

CCCN(CCC1(O)CC(NS(=O)(=O)c2ccc(F)c(Cl)c2)C1)[C@H]1CCc2nc(N)sc2C1 (stereo in doubt) [Compound 34, N-(cis-3-(2-(((S)-2-Amino-4,5,6,7-tetrahydrobenzo[d]thiazol-6-yl)(propyl)amino)-ethyl)-3-hydroxycyclobutyl)-3-chloro-4-fluorobenzenesulfonamide]
Selectivity D1-like/D3 [1]: 18,217
Selectivity D2-like/D3 [2]: 1,052
% of Stimulation compared to Quinpirole as the standard agonist [3]: 100%
functional activity at the human D3 receptor (agonist character) [3]: full D3 agonists
IC50 [3]: 26 ± 4.1 nM

CCCN(CCC1(O)CC(NC(=O)c2ccc(OC)cc2)C1)[C@H]1CCc2nc(N)sc2C1 (stereo in doubt) [Compound 20, N-(cis-3-(2-(((S)-2-Amino-4,5,6,7-tetrahydrobenzo[d]thiazol-6-yl)(propyl)amino)-ethyl)-3-hydroxycyclobutyl)-4-methoxybenzamide]
Selectivity D1-like/D3 [1]: 61,143
t1/2 in human liver microsomes [4]: >1 h
Percentage remaining of compounds in human liver microsomes ([4]; 0 h): 100%
Percentage remaining of compounds in human liver microsomes ([4]; 5 min): 97.7%
Percentage remaining of compounds in human liver microsomes ([4]; 10 min): 94.1%
Percentage remaining of compounds in human liver microsomes ([4]; 0.25 h): 94.0%
Percentage remaining of compounds in human liver microsomes ([4]; 0.5 h): 85.5%
Percentage remaining of compounds in human liver microsomes ([4]; 1 h): 76.7%
Selectivity D2-like/D3 [2]: 3,779

CCCN(CC[C@]1(O)C[C@@H](NC(=O)c2cccc(OC)c2)C1)[C@H]1CCc2nc(N)sc2C1 (relative stereo) [Compound 21, N-(cis-3-(2-(((S)-2-Amino-4,5,6,7-tetrahydrobenzo[d]thiazol-6-yl)(propyl)amino)-ethyl)-3-hydroxycyclobutyl)-3-methoxybenzamide]
Selectivity D1-like/D3 [1]: 84,474
t1/2 in human liver microsomes [4]: >1 h
Percentage remaining of compounds in human liver microsomes ([4]; 0 h): 100%
Percentage remaining of compounds in human liver microsomes ([4]; 5 min): 99.7%
Percentage remaining of compounds in human liver microsomes ([4]; 10 min): 98.5%
Percentage remaining of compounds in human liver microsomes ([4]; 0.25 h): 92.5%
Percentage remaining of compounds in human liver microsomes ([4]; 0.5 h): 83.0%
Percentage remaining of compounds in human liver microsomes ([4]; 1 h): 74.1%
Selectivity D2-like/D3 [2]: 12,836
% of Stimulation compared to Quinpirole as the standard agonist [3]: 100%
functional activity at the human D3 receptor (agonist character) [3]: full D3 agonists
IC50 [3]: 18 ± 2.7 nM

CCCN(CCC1(O)CC(NC(=O)c2ccc(F)c(Cl)c2)C1)[C@H]1CCc2nc(N)sc2C1 (stereo in doubt) [Compound 18, N-(cis-3-(2-(((S)-2-amino-4,5,6,7-tetrahydrobenzo[d]thiazol-6-yl)(propyl)amino)-ethyl)-3-hydroxycyclobutyl)-3-chloro-4-fluorobenzamide]
Selectivity D1-like/D3 [1]: 65,581
Selectivity D2-like/D3 [2]: 16,272
% of Stimulation compared to Quinpirole as the standard agonist [3]: 100%
functional activity at the human D3 receptor (agonist character) [3]: full D3 agonists
IC50 [3]: 2 ± 0.34 nM

CCCN(CC[C@]1(O)C[C@@H](NC(=O)c2cccc(-c3noc(C)n3)c2)C1)[C@H]1CCc2nc(N)sc2C1 (relative stereo) [Compound 23, N-(cis-3-(2-(((S)-2-amino-4,5,6,7-tetrahydrobenzo[d]thiazol-6-yl)(propyl)amino)-ethyl)-3-hydroxycyclobutyl)-3-(5-methyl-1,2,4-oxadiazol-3-yl)benzamide]
Selectivity D1-like/D3 [1]: 28,300
t1/2 in human liver microsomes [4]: >1 h
Percentage remaining of compounds in human liver microsomes ([4]; 0 h): 100%
Percentage remaining of compounds in human liver microsomes ([4]; 5 min): 96.6%
Percentage remaining of compounds in human liver microsomes ([4]; 10 min): 99.2%
Percentage remaining of compounds in human liver microsomes ([4]; 0.25 h): 99.0%
Percentage remaining of compounds in human liver microsomes ([4]; 0.5 h): 90.0%
Percentage remaining of compounds in human liver microsomes ([4]; 1 h): 65.5%
Selectivity D2-like/D3 [2]: 29,800
% of Stimulation compared to Quinpirole as the standard agonist [3]: 100%
functional activity at the human D3 receptor (agonist character) [3]: full D3 agonists; also recorded: full agonist
IC50 [3]: 19 ± 1.5 nM

CCCN(CCC1(O)CC(NC(=O)c2ccccc2F)C1)[C@H]1CCc2nc(N)sc2C1 (stereo in doubt) [Compound 15, N-(cis-3-(2-(((S)-2-amino-4,5,6,7-tetrahydrobenzo[d]thiazol-6-yl)(propyl)amino)-ethyl)-3-hydroxycyclobutyl)-2-fluorobenzamide]
Selectivity D1-like/D3 [1]: 116,521
Selectivity D2-like/D3 [2]: 36,956
% of Stimulation compared to Quinpirole as the standard agonist [3]: 100%
functional activity at the human D3 receptor (agonist character) [3]: full D3 agonists
IC50 [3]: 2 ± 0.49 nM

CCCN(CCC1(O)CC(NS(=O)(=O)c2ccc(OC)cc2)C1)[C@H]1CCc2nc(N)sc2C1 (stereo in doubt) [Compound 27, N-(cis-3-(2-(((S)-2-Amino-4,5,6,7-tetrahydrobenzo[d]thiazol-6-yl)(propyl)amino)-ethyl)-3-hydroxycyclobutyl)-4-methoxybenzenesulfonamide]
Selectivity D1-like/D3 [1]: 1,631
Selectivity D2-like/D3 [2]: 65
